Measurements: ChEMBL document CHEMBL1287652, “QSAR modeling, synthesis and bioassay of diverse leukemia RPMI-8226 cell line active agents” (2010)

How the values were obtained:
Assay type in all cases: functional
A549 = assay: Antitumor activity against human A549 cells at 10 uM after 48 hrs by sulforhodamine B assay relative to control; settings: A549, 48 h, values are per cent of control
In short: (§1)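 Single-dose screen in a 55-line panel. Cells in RPMI-1640 with 5% FBS and 2 mM glutamine were preincubated for 24 h, then exposed to compound (DMSO stock diluted in medium) for 48 h at 37 °C with 5% CO2. Cells were fixed with cold TCA, stained with 0.4% SRB in 1% acetic acid, and dye was solubilized in 10 mM Tris base and read at 515 nm. Growth is given as percent of untreated control.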

[1] = Antitumor activity against human Hs 578T cells at 10 uM after 48 hrs by sulforhodamine B assay relative to control; settings: values are per cent of control; in short: as §1
HCT-15 = assay: Antitumor activity against human HCT15 cells at 10 uM after 48 hrs by sulforhodamine B assay relative to control; settings: HCT-15, 48 h, values are per cent of control; in short: as §1
NCI-H226 = assay: Antitumor activity against human NCI-H226 cells at 10 uM after 48 hrs by sulforhodamine B assay relative to control; settings: NCI-H226, 48 h, values are per cent of control
In short: (§2)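 NCI panel lines were grown in RPMI-1640 with 5% FBS and 2 mM L-glutamine and seeded at 5000–40,000 cells/well according to doubling time. After 24 h at 37 °C, 5% CO2, one dose from a DMSO stock was added for 48 h. Cells were TCA-fixed (10% final adherent, 16% suspension), SRB-stained and read at 515 nm. Percent growth is relative to untreated control.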

OVCAR-3 = assay: Antitumor activity against human OVCAR-3 cells at 10 uM after 48 hrs by sulforhodamine B assay relative to control; settings: OVCAR-3, 48 h, values are per cent of control; in short: as §2
SR = assay: Antitumor activity against human SR cells at 10 uM after 48 hrs by sulforhodamine B assay relative to control; settings: values are per cent of control
In short: (§3)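 NCI panel line grown in RPMI-1640 with 5% FBS and 2 mM L-glutamine, plated at 5000–40,000 cells/well, 24 h preincubation. Single final 10 µM from DMSO stock, 48 h at 37 °C, 5% CO2. TCA fixation (10% adherent, 16% suspension), SRB stain, absorbance 515 nm. Percent growth relative to untreated control.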

NCI-H522 = assay: Antitumor activity against human NCI-H522 cells at 10 uM after 48 hrs by sulforhodamine B assay relative to control; settings: NCI-H522, 48 h, values are per cent of control; in short: as §2
U-251 = assay: Antitumor activity against human U251 cells at 10 uM after 48 hrs by sulforhodamine B assay relative to control; settings: U-251, 48 h, values are per cent of control; in short: as §3
OVCAR-5 = assay: Antitumor activity against human OVCAR5 cells at 10 uM after 48 hrs by sulforhodamine B assay relative to control; settings: OVCAR-5, 48 h, values are per cent of control; in short: as §2
MOLT-4 = assay: Antitumor activity against human MOLT4 cells at 10 uM after 48 hrs by sulforhodamine B assay relative to control; settings: MOLT-4, 48 h, values are per cent of control; in short: as §2
UACC-62 = assay: Antitumor activity against human UACC62 cells at 10 uM after 48 hrs by sulforhodamine B assay relative to control; settings: UACC-62, 48 h, values are per cent of control; in short: as §3
HT-29 = assay: Antitumor activity against human HT-29 cells at 10 uM after 48 hrs by sulforhodamine B assay relative to control; settings: HT-29, 48 h, values are per cent of control; in short: as §1
NCI-H322M = assay: Antitumor activity against human NCI-H322M cells at 10 uM after 48 hrs by sulforhodamine B assay relative to control; settings: values are per cent of control; in short: as §2
MCF7 = assay: Antitumor activity against human MCF7 cells at 10 uM after 48 hrs by sulforhodamine B assay relative to control; settings: MCF7, 48 h, values are per cent of control; in short: as §1
OVCAR-4 = assay: Antitumor activity against human OVCAR4 cells at 10 uM after 48 hrs by sulforhodamine B assay relative to control; settings: OVCAR-4, 48 h, values are per cent of control; in short: as §2
SK-OV-3 = assay: Antitumor activity against human SKOV3 cells at 10 uM after 48 hrs by sulforhodamine B assay relative to control; settings: SK-OV-3, 48 h, values are per cent of control; in short: as §2
OVCAR-8 = assay: Antitumor activity against human OVCAR8 cells at 10 uM after 48 hrs by sulforhodamine B assay relative to control; settings: OVCAR-8, 48 h, values are per cent of control; in short: as §2
NCI/ADR-RES = assay: Antitumor activity against human NCI/ADR-RES cells at 10 uM after 48 hrs by sulforhodamine B assay relative to control; settings: values are per cent of control; in short: as §2
A498 = assay: Antitumor activity against human A498 cells at 10 uM after 48 hrs by sulforhodamine B assay relative to control; settings: A498, 48 h, values are per cent of control; in short: as §1
NCI-H23 = assay: Antitumor activity against human NCI-H23 cells at 10 uM after 48 hrs by sulforhodamine B assay relative to control; settings: NCI-H23, 48 h, values are per cent of control; in short: as §2
SF-539 = assay: Antitumor activity against human SF539 cells at 10 uM after 48 hrs by sulforhodamine B assay relative to control; settings: SF-539, 48 h, values are per cent of control; in short: as §2
MDA-MB-435 = assay: Antitumor activity against human MDA-MB-435 cells at 10 uM after 48 hrs by sulforhodamine B assay relative to control; settings: MDA-MB-435, 48 h, values are per cent of control; in short: as §1
SF-295 = assay: Antitumor activity against human SF295 cells at 10 uM after 48 hrs by sulforhodamine B assay relative to control; settings: SF-295, 48 h, values are per cent of control; in short: as §2
T47D = assay: Antitumor activity against human T47D cells at 10 uM after 48 hrs by sulforhodamine B assay relative to control; settings: values are per cent of control; in short: as §3
M14 = assay: Antitumor activity against human M14 cells at 10 uM after 48 hrs by sulforhodamine B assay relative to control; settings: M14, 48 h, values are per cent of control; in short: as §1
EKVX = assay: Antitumor activity against human EKVX cells at 10 uM after 48 hrs by sulforhodamine B assay relative to control; settings: values are per cent of control; in short: as §1
TK-10 = assay: Antitumor activity against human TK10 cells at 10 uM after 48 hrs by sulforhodamine B assay relative to control; settings: TK-10, 48 h, values are per cent of control; in short: as §3
SN12C = assay: Antitumor activity against human SN12C cells at 10 uM after 48 hrs by sulforhodamine B assay relative to control; settings: values are per cent of control; in short: as §2
LOX IMVI = assay: Antitumor activity against human LOXIMVI cells at 10 uM after 48 hrs by sulforhodamine B assay relative to control; settings: values are per cent of control; in short: as §1
Malme-3M = assay: Antitumor activity against human MALME-3M cells at 10 uM after 48 hrs by sulforhodamine B assay relative to control; settings: values are per cent of control; in short: as §1
SK-MEL-5 = assay: Antitumor activity against human SK-MEL-5 cells at 10 uM after 48 hrs by sulforhodamine B assay relative to control; settings: SK-MEL-5, 48 h, values are per cent of control; in short: as §2
ACHN = assay: Antitumor activity against human ACHN cells at 10 uM after 48 hrs by sulforhodamine B assay relative to control; settings: values are per cent of control; in short: as §1

SMILES	growth, % of control at 10 µM (A549) [%]	growth, % of control at 10 µM [1] [%]	growth, % of control at 10 µM (HCT-15) [%]	growth, % of control at 10 µM (NCI-H226) [%]	growth, % of control at 10 µM (OVCAR-3) [%]	growth, % of control at 10 µM (SR) [%]	growth, % of control at 10 µM (NCI-H522) [%]	growth, % of control at 10 µM (U-251) [%]	growth, % of control at 10 µM (OVCAR-5) [%]	growth, % of control at 10 µM (MOLT-4) [%]	growth, % of control at 10 µM (UACC-62) [%]	growth, % of control at 10 µM (HT-29) [%]	growth, % of control at 10 µM (NCI-H322M) [%]	growth, % of control at 10 µM (MCF7) [%]	growth, % of control at 10 µM (OVCAR-4) [%]	growth, % of control at 10 µM (SK-OV-3) [%]	growth, % of control at 10 µM (OVCAR-8) [%]	growth, % of control at 10 µM (NCI/ADR-RES) [%]	growth, % of control at 10 µM (A498) [%]	growth, % of control at 10 µM (NCI-H23) [%]	further results
COc1ccc(NC(=O)Nc2ccccc2OCCCOc2ccccc2NC(=O)Nc2ccc(OC)cc2)cc1	-80	46.4	65.5	87.1	-11.4	-39.7	63.7	-50.9	46	-5.8	3.9	54.9	82.4	28.2	-67.2	7.9	-65.3	59.8	-9.3	2.8	growth, % of control at 10 µM (SF-539): -29.6%; growth, % of control at 10 µM (MDA-MB-435): 41.6%; growth, % of control at 10 µM (SF-295): 49%; growth, % of control at 10 µM (T47D): 9.2%; growth, % of control at 10 µM (M14): 61.4%; growth, % of control at 10 µM (EKVX): 2.2%; growth, % of control at 10 µM (TK-10): 22%; growth, % of control at 10 µM (SN12C): -21.3%; growth, % of control at 10 µM (LOX IMVI): 23.7%; growth, % of control at 10 µM (Malme-3M): 55.1%; growth, % of control at 10 µM (SK-MEL-5): 48.7%; growth, % of control at 10 µM (ACHN): 46.3%
COc1ccc(NC(=O)Nc2ccc(OCCCOc3ccc(NC(=O)Nc4ccc(OC)cc4)cc3)cc2)cc1	111	88.2	118	121	116	90.4	98.3	89.8	88.4	95.5	109	107	90.2	55	109	88.4	70.1	94.4	144	94.5	growth, % of control at 10 µM (SF-539): 86.7%; growth, % of control at 10 µM (MDA-MB-435): 109%; growth, % of control at 10 µM (SF-295): 71.7%; growth, % of control at 10 µM (T47D): 83.6%; growth, % of control at 10 µM (M14): 95.5%; growth, % of control at 10 µM (EKVX): 86.7%; growth, % of control at 10 µM (TK-10): 123%; growth, % of control at 10 µM (SN12C): 87.3%; growth, % of control at 10 µM (LOX IMVI): 99.3%; growth, % of control at 10 µM (Malme-3M): 93.3%; growth, % of control at 10 µM (SK-MEL-5): 99.5%; growth, % of control at 10 µM (ACHN): > 100%
O=C(Nc1ccc(Cl)cc1)Nc1ccc(OCCCOc2ccc(NC(=O)Nc3ccc(Cl)cc3)cc2)cc1	107	85.4	117	123	112	88.7	91.6	103	94.6	118	98.9	114	102	103	110	122	64.1	99.8	107	96.5	growth, % of control at 10 µM (SF-539): 91.8%; growth, % of control at 10 µM (MDA-MB-435): 110%; growth, % of control at 10 µM (SF-295): 97.3%; growth, % of control at 10 µM (T47D): 106%; growth, % of control at 10 µM (M14): 96.7%; growth, % of control at 10 µM (EKVX): 95%; growth, % of control at 10 µM (TK-10): 129%; growth, % of control at 10 µM (SN12C): 105%; growth, % of control at 10 µM (LOX IMVI): 98.1%; growth, % of control at 10 µM (Malme-3M): 101%; growth, % of control at 10 µM (SK-MEL-5): > 100%; growth, % of control at 10 µM (ACHN): 106%
